Values after ≈ are worked out from the molar mass of the structure shown. Active and inactive are the calls of the source. No cut-off for these calls is given here.
How the values were obtained:
K562 = assay: Antiproliferative activity against human K562 cells; format: functional
How it was run: (§1)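 GI50 or CC50 values were read from mean dose-response curves, with 4 parallels per concentration.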

HeLa = assay: Cytotoxicity against human HeLa cells; format: functional; how it was run: as §1
L929 = assay: Antiproliferative activity against mouse L929 cells; format: cell-based; how it was run: as §1
Neutrophil = assay: Inhibition of serum-opsonized zymosan-stimulated ROS production in bovine neutrophils by luminol-dependent chemiluminescence assay; format: functional, cell-based; settings: Bos taurus
[1] = biological target: Dehydrogenase/reductase SDR family member 9 (Homo sapiens) (UniProt Q9BPW9); assay: Inhibition of 3alpha-HSD
MCF7 = assay: Growth inhibition of human MCF7 cells; format: functional; how it was run: as §1
[2] = Growth inhibition of human HM02 cells; format: functional; how it was run: as §1
HepG2 = assay: Growth inhibition of human HepG2 cells; format: functional; how it was run: as §1
[3] = biological target: T1, Prostaglandin G/H synthase 2 (Homo sapiens, UniProt P35354)
T1 sequence (P35354 whole entry): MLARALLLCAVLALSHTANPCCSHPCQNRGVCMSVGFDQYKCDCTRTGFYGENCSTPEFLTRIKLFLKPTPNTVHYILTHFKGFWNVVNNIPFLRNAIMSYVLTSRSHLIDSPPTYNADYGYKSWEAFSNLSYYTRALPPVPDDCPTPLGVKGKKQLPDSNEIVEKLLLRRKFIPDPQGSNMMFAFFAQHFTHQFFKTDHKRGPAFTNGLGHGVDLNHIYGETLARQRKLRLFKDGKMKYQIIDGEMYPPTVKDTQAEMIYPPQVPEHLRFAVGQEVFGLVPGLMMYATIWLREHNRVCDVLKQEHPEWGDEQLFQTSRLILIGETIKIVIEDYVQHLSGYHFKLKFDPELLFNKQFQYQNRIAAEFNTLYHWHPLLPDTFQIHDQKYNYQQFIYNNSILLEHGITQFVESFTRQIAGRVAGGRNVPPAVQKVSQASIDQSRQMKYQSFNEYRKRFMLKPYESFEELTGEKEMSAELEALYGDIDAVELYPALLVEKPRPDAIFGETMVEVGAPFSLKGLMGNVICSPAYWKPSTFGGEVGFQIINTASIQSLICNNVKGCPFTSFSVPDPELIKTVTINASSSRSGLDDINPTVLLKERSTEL

Sequence of Dehydrogenase/reductase SDR family member 9 (Homo sapiens) (Q9BPW9 whole entry): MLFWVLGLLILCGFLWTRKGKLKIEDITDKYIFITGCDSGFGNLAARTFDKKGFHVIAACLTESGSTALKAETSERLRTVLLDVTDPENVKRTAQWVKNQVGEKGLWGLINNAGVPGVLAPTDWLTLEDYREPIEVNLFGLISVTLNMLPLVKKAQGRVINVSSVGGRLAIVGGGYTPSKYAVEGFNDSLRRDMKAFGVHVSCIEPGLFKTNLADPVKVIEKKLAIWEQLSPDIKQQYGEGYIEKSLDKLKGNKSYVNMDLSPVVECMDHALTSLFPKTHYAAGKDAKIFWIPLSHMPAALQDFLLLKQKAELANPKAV

| SMILES | GI50 (K562) [µM] | Activity [1] | GI50 (MCF7) [µg/mL] | GI50 (HepG2) [µg/mL] | CC50 (HeLa) [µM] | GI50 (L929) [µM] | Activity (Neutrophil) | GI50 [2] [µg/mL] | IC50 [3] [µM] |
| --- | --- | --- | --- | --- | --- | --- | --- | --- | --- |
| COC1=CC(=O)C(OC)=C(/C=C2\[C@@H](C)CC[C@H]3C(C)(C)CCC[C@]23C)C1=O | 20.7 |  |  |  | 75.3 | 41.6 |  |  |  |
| C=C1CC[C@@H]2C(C)(C)CCC[C@@]2(C)[C@@H]1CC1=CC(=O)C=CC1=O |  |  |  |  |  |  | Active |  |  |
| C=C1CC[C@@H]2C(C)(C)CCC[C@@]2(C)[C@@H]1Cc1cc(O)ccc1O |  | Active |  |  |  |  | Active |  |  |
| CC1=CC[C@@H]2C(C)(C)CCC[C@@]2(C)[C@@H]1CC1=CC(=O)C=CC1=O |  | Active |  |  |  |  | Active |  |  |
| CC1=CC[C@@H]2C(C)(C)CCC[C@@]2(C)[C@@H]1Cc1cc(O)ccc1O |  |  |  |  |  |  | Active |  |  |
| C=C1CC[C@@H]2C(C)(C)CCC[C@@]2(C)[C@@H]1CC1=C(O)C(=O)C=C(OC)C1=O (racemic) | 8.4 | Active | 2.4 (≈ 6.69 µM) | 6 (≈ 16.7 µM) | 72.1 | 20.9 |  | 5.3 (≈ 14.8 µM) |  |
| CC1=CC[C@H]2C(C)(C)CCC[C@]2(C)[C@H]1/C=C1\C=C2OCOC2=CC1=O (racemic) | 3.5 | Active |  |  | 7.4 | 6.2 |  |  |  |
| COc1ccc(O)c(O)c1/C=C1\[C@@H](C)CC[C@H]2C(C)(C)CCC[C@]12C (racemic) [(+/-)-WIEDENDIOL B] | 35.8 | Active |  |  | 38.1 | 63.1 |  |  | 0.7 |
| C=C1CC[C@H]2C(C)(C)CCC[C@]2(C)[C@H]1/C=C1\C=C2OCOC2=CC1=O (racemic) [SESQUITERPENE CYCLOHEXADIENONE] | 6.2 |  |  |  | 20.6 | 12.9 |  |  |  |

Second part, led by results:

| GI50 (K562) [µM] | Activity [1] | GI50 (MCF7) [µg/mL] | GI50 (HepG2) [µg/mL] | SMILES | CC50 (HeLa) [µM] | GI50 (L929) [µM] | Activity (Neutrophil) | GI50 [2] [µg/mL] | IC50 [3] [µM] |
| --- | --- | --- | --- | --- | --- | --- | --- | --- | --- |
| 6.1 |  |  |  | COC1=CC(=O)C(O)=C(C[C@@]2(C)C3=C(CC[C@@H]2C)C(C)(C)CCC3)C1=O (racemic) | 62.3 | 14 |  |  |  |
| 13.4 | Active | 2.6 (≈ 7.25 µM) | 3.6 (≈ 10 µM) | COC1=CC(=O)C(O)=C(/C=C2\[C@@H](C)CC[C@H]3C(C)(C)CCC[C@]23C)C1=O (racemic) | 75.1 | 27.1 |  | 3.1 (≈ 8.65 µM) |  |
| 26.6 | Active |  |  | COC1=CC(=O)C(=O)C(C[C@@]2(C)C3=C(CC[C@@H]2C)C(C)(C)CCC3)=C1OC (racemic) | 61.3 | 73.4 |  |  |  |
| 21.1 | Active |  |  | COc1c(C[C@H]2C(C)=CC[C@H]3C(C)(C)CCC[C@]23C)cc2c(c1C=O)OCO2 (racemic) [PROTECTED SIPHONODICTYAL C] | 41.4 | 24 |  |  |  |
| 25.6 |  |  |  | COc1ccc(O)c(O)c1C[C@@]1(C)C2=C(CC[C@@H]1C)C(C)(C)CCC2 (racemic) [SESQUITERPENE HYDROQUINONE] | 41.3 | 59.9 |  |  |  |
| 1 |  |  |  | COc1cccc2c1C(=O)c1c(O)c3c(c(O)c1C2=O)C[C@@](O)(C(=O)CO)C[C@@H]3O[C@H]1C[C@H](N)[C@H](O)[C@H](C)O1 [DOXORUBICIN] | 2 | 1.2 |  |  |  |
